Source: PubChem
Tcruzi prolif: T. cruzi proliferation inhibition; inhibition, % at 8.34 µM; T. cruzi beta-gal in NIH3T3, GalScreen luminescence, 90 h; 5.9% of 77,000 active; AID 624255;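 active = mean inhibition above about 93%, with at least 55% of replicates each passing it, limit read from the data, passing the limit was not always enough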
KDM4C inh: inhibitors of human demethylase GASC-1 KDM4C | Q9H3R0 | GST-KDM4C 2-372, H3K9me3 peptide, LANCE TR-FRET | inhibition, % at 12.5 µM | 0.15% of 96,000 active | AID 720574;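 active = mean replicate inhibition above about 25%, with at least 55% of replicates also reaching it, limit read from the data, passing the limit was not always enough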
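System: N-terminal GST-fused human GASC-1 (KDM4C) fragment, residues 2-372 / Amount: 10 nM GST-KDM4C in enzyme reaction / Also added: H3K9me3 peptide with Fe(II)/2OG / Times: 30 min demethylation and 1 h detection at room temperature / Signal: LANCE TR-FRET / Read-out basis: Fall in 671/618 emission ratio as inhibition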
IDH1 R132H inh: IDH1 R132H (human) inhibition. AID 624101. inhibition, % at 10 µM. O75874. 0.18% of 70,000 active. IDH1 R132H reductase, diaphorase/resazurin fluorescence, 60 min; in the data active = inhibition above about 34%;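 note: 0% = DMSO and 100% = no enzyme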
Target sequence (O75874 whole entry R132H): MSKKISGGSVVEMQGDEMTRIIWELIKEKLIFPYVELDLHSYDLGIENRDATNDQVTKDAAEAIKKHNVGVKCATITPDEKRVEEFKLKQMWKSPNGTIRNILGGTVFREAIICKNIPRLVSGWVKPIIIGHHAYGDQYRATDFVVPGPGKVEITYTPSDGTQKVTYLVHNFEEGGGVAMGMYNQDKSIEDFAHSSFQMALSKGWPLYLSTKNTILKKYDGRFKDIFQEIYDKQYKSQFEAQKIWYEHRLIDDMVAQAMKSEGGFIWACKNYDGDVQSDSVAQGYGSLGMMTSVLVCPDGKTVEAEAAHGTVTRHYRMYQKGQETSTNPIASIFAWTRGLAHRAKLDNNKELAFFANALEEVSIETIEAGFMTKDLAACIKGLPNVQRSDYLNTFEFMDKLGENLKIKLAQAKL
Pf Dd2 growth: inhibitors of Plasmodium falciparum Dd2 growth; activity change, % at 10 µM; 2.3% of 94,000 active; P. falciparum Dd2 growth, SYBR Green, 72 h; hits give low values; in the data active = activity change below about -80%
Active calls of the source: *; · = not tested or not shown. An excerpt weighted towards active compounds, which were near 5.8% of everything screened.

SMILES | Tcruzi prolif | KDM4C inh | IDH1 R132H inh | Pf Dd2 growth
C[C@@H]1CN([C@@H](C)CO)C(=O)c2c(c3ccccc3n2C)-c2ccccc2CO[C@@H]1CN(C)S(=O)(=O)c1ccc(C(F)(F)F)cc1 | · | 0 | · | -89*
C[C@@H]1CCCCO[C@H](CN(C)Cc2ccc(Cl)c(Cl)c2)[C@@H](C)CN([C@@H](C)CO)C(=O)c2cc(NC(=O)Nc3ccc4c(c3)OCO4)ccc2O1 | 65 | -5 | · | -91*
C[C@H](CO)N1C[C@H](C)[C@H](CN(C)S(=O)(=O)c2cccc(F)c2)OCc2ccccc2-c2c(n(C)c3ccccc23)C1=O | · | · | · | -91*
COc1ccc2c3c(n(C)c2c1)[C@H](CO)N(Cc1ccc(F)cc1)CC31CCN(CC2CC2)CC1 | · | 0 | · | -84*
C[C@@H]1CCCCO[C@@H](CN(C)Cc2ccc(C(F)(F)F)cc2)[C@@H](C)CN([C@@H](C)CO)C(=O)c2cc(NC(=O)Nc3ccc4c(c3)OCO4)ccc2O1 | 85 | -1 | 1 | -8
C[C@@H]1CCCCO[C@@H](CN(C)S(=O)(=O)c2ccc(Cl)cc2)[C@@H](C)CN([C@H](C)CO)C(=O)c2cc(NC(=O)C3CCCCC3)ccc2O1 | -11 | -2 | · | -79
Cn1nnnc1SCC(=O)Nc1ncccn1 | · | · | 0 | ·
N#C[C@H]1[C@H](c2ccc(C#CC3CCCCC3)cc2)[C@@H](CO)N1C(=O)Nc1ccc(F)cc1 | · | 1 | · | -86*
C[C@@H]1CN([C@@H](C)CO)C(=O)c2cc(NC(=O)c3ccccc3)ccc2O[C@@H](C)CCCCO[C@@H]1CN(C)C(=O)Nc1cccc2ccccc12 | 63 | -2 | 1 | -87*
O=C(CCCOc1ccc(Cl)cc1Cl)Nc1ccccc1[N+](=O)[O-] | · | · | 0 | ·
C[C@H]1CN([C@@H](C)CO)C(=O)Cc2cc(NC(=O)CCCCCC(=O)Nc3ccccc3N)ccc2O[C@H]1CN(C)Cc1ccc(Oc2ccccc2)cc1 | 11 | -2 | · | -85*
C[C@H]1CN([C@@H](C)CO)C(=O)c2cc(NC(=O)Cc3cn(C)c4ccccc34)ccc2O[C@@H]1CN(C)S(=O)(=O)c1ccccc1 | 13 | · | · | -84*
CCCCN1C(=O)[C@H]2Cc3c([nH]c4ccccc34)[C@H](c3ccc(OC)cc3)N2C1=O | · | · | 0 | ·
CN(C)c1ccc2c(c1)[C@@H]1C[C@H](CC(=O)NCc3ccccc3)O[C@@H](CO)[C@@H]1O2 | 42 | 47* | -2 | -36
C[C@@H]1CN([C@H](C)CO)C(=O)c2cccc(NC(=O)Nc3ccc(F)cc3)c2O[C@@H]1CN(C)Cc1ccc(C(=O)Nc2ccccc2N)cc1 | · | -2 | · | -89*
O=C(Cn1ccc([N+](=O)[O-])n1)NCc1ccccn1 | · | · | 0 | ·
CN(C)CC(=O)N1CCCCN2[C@H](C1)[C@@H](c1ccc(/C=C/c3ccccc3)cc1)[C@@H]2CO | -46 | 1 | · | -2
C[C@H]1CCCCO[C@H](CN(C)C(=O)Nc2ccc(C(F)(F)F)cc2)[C@@H](C)CN([C@@H](C)CO)C(=O)c2cc(NC(=O)c3ccccc3)ccc2O1 | 86 | -1 | · | -87*
CNC(=O)CN(C#N)c1nc(C)cc(C)n1 | · | · | 0 | ·
C[C@@H]1CN([C@@H](C)CO)C(=O)c2cc(NC(=O)C3CC3)ccc2O[C@@H]1CN(C)Cc1ccc(C(=O)Nc2ccccc2N)cc1 | 59 | -1 | 0 | -18
O=C(NCc1nc2ccccc2[nH]1)c1ccccc1 | · | · | 1 | ·
C[C@@H]1CCCCO[C@@H](CN(C)S(=O)(=O)c2ccc(F)cc2)[C@H](C)CN([C@H](C)CO)C(=O)c2cc(NS(=O)(=O)c3ccc(Cl)cc3)ccc2O1 | 95 | 0 | · | -55
COc1ccc2c3c(n(C)c2c1)[C@H](CO)N(Cc1ccccc1F)CC31CCN(CC2CC2)CC1 | · | 2 | · | -90*
CC(C)NC[C@@H]1[C@@H](c2ccc(C3=CCCCC3)cc2)[C@@H](CO)N1C(=O)CC1CC1 | · | · | · | -83*
C[C@H]1CCCCO[C@@H](CN(C)S(=O)(=O)c2ccc(F)cc2)[C@@H](C)CN([C@@H](C)CO)C(=O)c2cc(NC(=O)NC3CCCCC3)ccc2O1 | 69 | -1 | -10 | -60
SMILES | Tcruzi prolif | KDM4C inh | IDH1 R132H inh | Pf Dd2 growth
C/C=C/c1ccc2c(c1)O[C@@H](CN(C)C(=O)Cc1ccncc1)[C@@H](C)CN([C@H](C)CO)S2(=O)=O | -11 | -4 | 0 | -58
COc1cccc(C#Cc2cnc3c(c2)C(=O)N([C@@H](C)CO)C[C@H](C)[C@@H](CN(C)C(=O)C2CCOCC2)O3)c1 | · | -2 | -11 | -83*
C[C@H]1CCCCO[C@@H](CN(C)C(=O)C2CCCCC2)[C@@H](C)CN([C@@H](C)CO)C(=O)c2cc(NC(=O)NC3CCCCC3)ccc2O1 | 89 | 0 | · | -82*
C[C@@H]1CN([C@H](C)CO)C(=O)c2cc(NC(=O)Nc3ccc(F)cc3)ccc2O[C@@H](C)CCCCO[C@@H]1CN(C)C(=O)C1CCCCC1 | 57 | 1 | · | -92*
COc1ccc(NC(=O)N(C)C[C@H]2OCc3cnnn3CCCC(=O)N([C@H](C)CO)C[C@H]2C)c(OC)c1 | -7 | 9 | 54* | 1
C[C@H]1CN([C@@H](C)CO)C(=O)c2cccc(NC(=O)c3nc4ccccc4s3)c2O[C@@H]1CN(C)S(=O)(=O)c1ccccc1 | 50 | 0 | · | -81*
C[C@@H]1CCCCO[C@H](CN(C)Cc2ccccc2)[C@@H](C)CN([C@H](C)CO)C(=O)c2cc(NC(=O)CCCCCC(=O)Nc3ccccc3N)ccc2O1 | · | -1 | · | -83*
COc1ccc(-c2ccc([C@H]3[C@H](C#N)N(C(=O)NC(C)C)[C@H]3CO)cc2)cc1 | 90 | -1 | · | -54
COCC(=O)N1[C@H](C#N)[C@@H](c2ccccc2)[C@@H]1CO | 29 | -1 | · | 35
COc1ccc(Cl)cc1NC(=O)CSc1nnc(-c2ccccc2)n1C | · | · | 0 | ·
O=C(CCc1ccc(O)cc1)CC(CCc1ccc(O)cc1)O[C@@H]1OC[C@@H](O)[C@H](O)[C@H]1O (stereo not given in full) | · | · | 0 | ·
C[C@@H]1CN([C@H](C)CO)C(=O)c2cc(NC(=O)Nc3ccccc3)ccc2O[C@@H](C)CCCCO[C@@H]1CN(C)C(=O)C1CCCCC1 | 73 | · | -1 | -86*
